Assay outcomes as filed in PubChem.
Hits are enriched below; roughly 9.5% of the tested compounds scored in any of these assays.
D1 mod = allosterically modulates the human D1 dopamine receptor. HEK293 D1, CRE-luciferase, dopamine EC30 potentiation; actives deviate in either direction. B-score at 10 µM. actives 5.9% (n = 58,000);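 active means luminescence count or its row- and column-corrected plate score outside the 99.7% band of the plate's sample wells, on either side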
Target sequence (P21728 whole entry, looked up): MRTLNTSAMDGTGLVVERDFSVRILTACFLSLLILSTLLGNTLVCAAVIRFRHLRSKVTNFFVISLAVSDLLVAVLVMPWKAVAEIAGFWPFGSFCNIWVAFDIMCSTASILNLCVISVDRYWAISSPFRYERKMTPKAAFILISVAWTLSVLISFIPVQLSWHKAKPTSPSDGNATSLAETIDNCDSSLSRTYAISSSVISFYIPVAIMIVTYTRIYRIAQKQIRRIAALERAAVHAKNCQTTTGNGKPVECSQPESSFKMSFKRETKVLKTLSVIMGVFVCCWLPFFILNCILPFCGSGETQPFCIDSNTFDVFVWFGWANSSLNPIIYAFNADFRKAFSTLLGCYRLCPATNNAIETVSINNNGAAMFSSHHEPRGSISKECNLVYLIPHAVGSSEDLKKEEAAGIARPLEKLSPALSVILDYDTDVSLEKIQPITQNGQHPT
M1 agonist = activates the M1 muscarinic receptor; AID 626; B-score at 10 µM; actives 3% (n = 64,000); CHO-M1 cells, Fluo-4 calcium fluorescence, agonist mode; hits give high values;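 active means fluorescence rise, raw or as B-score row- and column-corrected plate score, outside the 99.7% band of its plate's samples, either direction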
M1 antag = M1 muscarinic receptor (rat) antagonism; actives 3.4% (n = 64,000); AID 628; P08482; CHO-M1 cells, Fluo-4 calcium, ACh EC80 antagonist mode; hits give low values; B-score at 10 µM;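 active means calcium fluorescence response, raw or row-and-column corrected B-score, differing from the plate sample mean either way at a set confidence level, mostly lower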
Htt clearance = compounds clearing mutant huntingtin protein | actives 0.42% (n = 47,000) | inhibition, % at 1.5 µM | HeLa Exon1htt(103Q)mCFP, aggregate imaging; zero = plate's median compound well;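 active means inhibition of aggregate fluorescence above about 70%, also judged a hit by eye on the cell image, limit read from the data, passing the limit was not always enough; inconclusive means no rule stated for this call; inactive means not judged a hit on image review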;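 further: cells exposed to compound for three days before fixation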
Jurkat viability = cytotoxicity toward Jurkat cells; AID 463; inhibition, % at 4 µM; actives 1.2% (n = 56,000); Jurkat E6.1 viability, ATP luminescence, 48 h;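 active means inhibition above the mean inhibition of all tested compounds plus 3 SD, cut at about 28% in these data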
HEK293 NFkB inh = lowers PMA/ionomycin-induced NF-kB signal in HEK293 cells. HEK-293 NF-kB luciferase reporter, luminescence. inhibition, % at 3 µM. actives 0.21% (n = 62,000);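 active means inhibition above the mean of all tested compounds plus 3 SD, cut at about 40% in these data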;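 further: 0% = stimulated DMSO wells and 100% = 10 µM reference inhibitor 5653914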
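Reagent: PMA plus ionomycin mix as NF-kB-activating stimulus. Assay system: NF-kB luciferase reporter HEK-293 cells. Technique: luminescence from luciferase substrate reagent. Incubation: 1 h compound pre-incubation, 16 h PMA/ionomycin at 37 °C. Benchmarks: DMSO only as uninhibited control, 10 µM reference inhibitor as full inhibition. Repeats: tested once.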
M1 ag confirm = rat M1 muscarinic agonism, confirmation; shares compounds with M1 agonist; CHO-M1 cells, Fluo-4 calcium fluorescence, agonist mode; actives lie on both sides; fluorescence change (max-min) at 10 µM; actives 19% (n = 1,700);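 active means fluorescence change differs from the solvent-only DMSO control mean at a set confidence level in both duplicate runs; inconclusive means differs from solvent-only control mean in just one of two runs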;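 further: an EC20 dose of acetylcholine follows compound addition during the same imaging run; raw fluorescence intensity difference in instrument units with no normalization to controls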
M4 ag counter = activates rat M4 receptor in counter-screen for M1 agonists; shares compounds with M1 agonist; CHO M4/Gqi5 cells, Fluo-4 calcium fluorescence, agonist mode; actives lie on both sides; fluorescence change (max-min) at 10 µM; actives 9% (n = 1,700); AID 1741;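 active means fluorescence change differing from the plate's solvent-only control wells at 99.7% confidence in both duplicates, whether higher or lower; inconclusive means differs from solvent controls in only one of two duplicates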
Starred values were filed as active, the others as inactive; ? = inconclusive; . = no result shown.

SMILES	D1 mod	M1 agonist	M1 antag	Htt clearance	Jurkat viability	HEK293 NFkB inh	M1 ag confirm	M4 ag counter
CCc1cc(=O)oc2cc(OCC(N)=O)c(Cl)cc12	.	.	.	-29	.	.	.	.
O=C(CCN1C(=O)c2ccccc2C1=O)N1CCC(c2ccccc2)C1 (centres undefined)	-0.41	0.13	0.28	38	-1	10	.	.
COC(=O)C1=C(C(=O)c2ccc(C)cc2)C(c2ccc(OC)c(OC)c2)n2nnnc2N1 (centres undefined)	-0.19	0.41	-0.0095	.	.	-2	.	.
O=C(NCCN1CCN(c2ccccc2F)CC1)c1cccn2c(=O)c3ccccc3nc12	.	6.7*	-1.2	-24	4	21	29	12
COC(=O)c1ccc(C(=O)OC)c(NC(=O)CCC(=O)O)c1	1.3	4.2*	1.2	33	-2	5	-7.7	-16
C1CCc2nnc(-c3nnc4n3CCCCC4)n2CC1	-0.0014	0.36	-1.6	-6	-4	6	.	.
CCOc1ccc(/C=c2\sc3nc(-c4ccco4)nn3c2=O)cc1OCC	1.2	105*	0.16	.	0	4	?	47
O=C(CS(=O)(=O)Cc1ccccc1)N1CCc2ccccc21	1.3	23*	-0.13	23	-6	0	-9.2	-29
O=S(=O)(NC1CCc2ccccc21)c1ccc(S(=O)(=O)N2CCCC2)cc1 (centres undefined)	-0.043	-0.7	-0.0084	.	7	19	.	.
COCCn1c(=N)c(C(=O)NCc2ccco2)cc2c(=O)n3ccccc3nc21	0.12	3.6*	-1.7	.	12	11	66*	32
CCCCN(C)CCNC(=O)Cn1ncc2c(=O)oc3ccc(C)cc3c21	-0.26	0.099	0.37	.	-1	14	.	.
CC(=O)c1ccc(N2CCC(c3cc(-c4ccc(Cl)cc4Cl)n[nH]3)CC2)c([N+](=O)[O-])c1	.	.	.	-6	.	.	.	.
CCn1c(SCC(=O)c2cc(C)n(-c3ccc(C(=O)OC)cc3)c2C)nnc1-c1cccnc1	-2.2	3.9*	-2.1	.	6	-2	-20*	?
CCCNC(=O)c1c(N)n(-c2cccc(OC)c2)c2nc3ccccc3nc12	0.75	-0.85	-0.13	26	-8	17	.	.
C1CNCCNCCNCCN1	0.0059	0.86	0.5	.	.	.	.	.
CCOC(=O)N1CCN(CC(=O)N2c3ccccc3CC2C)CC1 (centres undefined)	.	3.3*	0.4	.	-6	4	-13	-26
CC12CCC(C(=O)Nc3ncc([N+](=O)[O-])s3)(OC1=O)C2(C)C (centres undefined)	.	.	.	14	.	.	.	.
Cc1cc(C)n(-c2ncnc3sc(C)c(C)c23)n1	.	5*	1.8	.	.	.	-13	-41
O=C(Nc1ccc(S(=O)(=O)N2CCOCC2)cc1)C1COc2ccccc2O1 (centres undefined)	0.19	8.7*	-0.85	54	.	15	?	-66*
Cc1cccc(-c2nc(CSCC(=O)N3CCN(Cc4ccc5c(c4)OCO5)CC3)c(C)o2)c1	0.53	5.7*	-4*	.	6	13	-0.64	?
C[C@H](NC(=O)OC(C)(C)C)c1nnc(SCC(=O)c2ccc(Cl)cc2)o1	-0.28	5.5*	-2.3	.	8	14	7.4	-11
CCOC(=O)c1ccc(S(=O)(=O)Nc2ccccc2-c2nnn(CC)n2)cc1	0.042	3.8*	-3*	.	5	10	?	?
O=C(COC(=O)CCc1c[nH]c(=O)[nH]1)Nc1cccc(Cl)c1	0.16	5.2*	-0.03	10	-2	13	10	-12
Cc1nn(CC#N)c(=O)n1-c1cccc(F)c1	.	.	.	26	.	.	.	.
COc1cc(NC(=O)c2ccco2)c(OC)cc1NC(=O)CSc1nnc(-c2cccs2)n1C	0.16	6.2*	-0.8	-21	0	8	-32*	?
SMILES	D1 mod	M1 agonist	M1 antag	Htt clearance	Jurkat viability	HEK293 NFkB inh	M1 ag confirm	M4 ag counter
Cc1ccc(S(=O)(=O)/N=C(\c2ccc(Cl)cc2)N2CCOCC2)cc1	.	.	.	-4	.	.	.	.
Cc1ccc(Cn2nnc(C(=O)Nc3cccc(C)c3C)c2N)cc1	-0.025	7.5*	0.014	.	10	20	4.2	-62
COC(=O)c1ccc(OCC2c3cc(OC)c(OC)cc3CCN2C(=O)C2CC2)cc1 (centres undefined)	0.45	8.7*	-0.099	.	.	9	-32*	-47
COc1ccc(-c2cc(C(F)F)n3ncc(C(=O)N4CCCCC4)c3n2)cc1	.	.	.	-2	.	.	.	.
Oc1c(Cl)cc(Cl)cc1CNc1ccc(Br)cn1	0.02	0.49	0.17	.	.	.	.	.
CCCn1c(SCC(=O)N2c3ccccc3Sc3ccccc32)nc2c1c(=O)n(C)c(=O)n2C	0.15	0.87	-0.4	6	-2	3	.	.
O=C(O)C(c1ccccc1)N1CCCC1 (centres undefined)	-0.72	0.53	-0.21	.	.	9	.	.
Cn1c(=O)c2c(SCc3c(F)cccc3Cl)nc(CC(C)(C)C)nc2n(C)c1=O	.	.	.	-40	.	.	.	.
CCOC(=O)N1CCN(S(=O)(=O)c2ccc3c(c2)CCN3C(=O)C2CC2)CC1	-0.93	-0.63	-0.077	35	5	4	.	.
CSc1nc(-c2ccco2)cc(-c2ccccc2)c1C#N	0.52	15*	0.1	-22	0	3	?	?
C=CCn1c(NCCc2ccccc2)nc2c1c(=O)n(C)c(=O)n2C	-1.5	6.5*	-0.93	-61	27	9	25	-29
COc1cc(NC(=O)c2cc3c(C)nc4ccccc4c3o2)cc(OC)c1OC	-4.6*	3.5*	-0.94	-75	5	17	-14	-11
CCCc1nc(SCC(=O)N2CCC(Cc3ccccc3)CC2)c2c(=O)n(C)c(=O)n(C)c2n1	-0.5	4*	-1.2	18	-5	25	-13	-21
CC(C)(C)NC(=O)COC(=O)c1snc(C(=O)NC2CCCCC2)c1N	-2.6	4.9*	-0.96*	.	29	7	-20	?
Cn1c(=O)c2cc(S(=O)(=O)NC(C(=O)NCc3cccnc3)c3ccccc3)ccc2n(C)c1=O (centres undefined)	-0.97	1.4	-0.056	19	-2	11	.	.
CC(=O)Nc1ccc(NC2=CC(=O)CC(C)(C)C2)cc1	-0.0082	11*	0.22	36	-1	5	?	-82
CCOc1ccccc1N1CCN(S(=O)(=O)c2cccc3nsnc23)CC1	0.48	0.75	-0.54	54	3	12	.	.
O=C(CNC(=O)c1ccco1)OCc1ccc(Cl)cc1	-1.3	-0.39	-0.54	0	.	-6	.	.
Cc1ccc(C23CC4CC(CC(CC(=O)N5CCOCC5)(C4)C2)C3)cc1	.	.	.	-52	.	.	.	.
Cc1ccc(N(C(=O)C2CCCO2)C2C=CS(=O)(=O)C2)cc1Cl (centres undefined)	-0.11	-0.057	1.9	.	-1	9	.	.
Cc1nnc(SCCn2c(N3CCC(C)CC3)nc3c2c(=O)[nH]c(=O)n3C)s1	-0.17	0.93	0.92	?	4	9	.	.
